The subject of data set [1] is Hepatitis B virus. Nature of the data set: Antiviral activity against Hepatitis B virus infected in human HepG2.2.15 cells assessed as inhibition of HBeAg secretion at 3.13 ug/ml after 4 days by ELISA relative to control. The following applies: HepG2.2.15, 96 h. In kind it is functional. The gist of the method: (§1)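 HepG2.2.15 cells in DMEM with nonessential amino acids, sodium pyruvate and 10% heat-inactivated FBS, 37 °C, 5% CO2, seeded at 1.0×10^5 cells/mL. Treated at 3.13 µg/mL for 4 or 8 days. Cleared supernatant stored at -20 °C, then HBsAg/HBeAg measured by ELISA, OD 450 nm. % inhibition = (1 − sample OD/untreated control OD)×100.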
For orientation: In an ELISA, binding on a coated surface is turned into a signal by an enzyme label.

Data set [2] can be described thus: Therapeutic index, ratio of TC50 for human HepG2.2.15 cells to IC50 for Hepatitis B virus infected in human HepG2.2.15 cells assessed as inhibition of HBsAg secretion after 8 days. Type of data set: toxicity, cell-based. To be noted: read-out: TI.
The nature of data set [3]: Acute toxicity in ICR mouse assessed as mortality rate at 422 mg/kg, ip measured up to 14 days relative to control. In kind it is organism-based. The following applies: in vivo. The gist of the method: (§2)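 Kunming mice of both sexes, 18-22 g, six groups of six matched for weight and size, single intraperitoneal injection at 56, 178, 350, 422, 750 or 1000 mg/kg. General behaviour observed at 1, 4 and 24 h, then followed up to 14 days for behaviour, toxic effects and mortality. LD50 with 95% confidence interval derived from the dose groups.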

Data set [4] is described as follows: Therapeutic index, ratio of TC50 for human HepG2.2.15 cells to IC50 for Hepatitis B virus infected in human HepG2.2.15 cells assessed as inhibition of HBeAg secretion after 4 days. Type of data set: toxicity, cell-based. To be noted: read-out: TI.
For data set [5], the system named is Hepatitis B virus. Nature of the data set: Antiviral activity against Hepatitis B virus infected in human HepG2.2.15 cells assessed as inhibition of HBsAg secretion at 3.13 ug/ml after 4 days by ELISA relative to control. The following applies: HepG2.2.15, 96 h. In kind it is functional. In a few lines:
as §1

Data set [6] has as its system Hepatitis B virus. Nature of the data set: Antiviral activity against Hepatitis B virus infected in human HepG2.2.15 cells assessed as inhibition of HBeAg secretion at 3.13 ug/ml after 8 days by ELISA relative to control. To be noted: HepG2.2.15, 192 h. In kind it is functional. The gist of the method:
as §1

Data set [7] relates to Hepatitis B virus. Description: Antiviral activity against Hepatitis B virus infected in human HepG2.2.15 cells assessed as inhibition of HBeAg secretion after 8 days by ELISA. The following applies: HepG2.2.15, 192 h. Type of data set: functional, organism-based. In a few lines: (§3)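 HepG2.2.15 cells kept as monolayers in DMEM with nonessential amino acids, sodium pyruvate and 10% heat-inactivated FBS, 37 °C, 5% CO2. Seeded at 1.0×10^5 cells/mL in 96-well plates and exposed to a range of concentrations (ethanol-dissolved) for 4 or 8 days. Supernatant HBsAg/HBeAg measured by ELISA at 450 nm. % inhibition = (1 − sample OD/untreated control OD)×100.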

Data set [8] can be described thus: Acute toxicity in ICR mouse assessed as mortality rate at 1000 mg/kg, ip measured up to 14 days relative to control. Type of data set: organism-based. To be noted: in vivo. The gist of the method: as §2
Data set [9] concerns Hepatitis B virus. Nature of the data set: Antiviral activity against Hepatitis B virus infected in human HepG2.2.15 cells assessed as inhibition of HBsAg secretion after 8 days by ELISA. In kind it is functional, organism-based. The following applies: HepG2.2.15, 192 h. In a few lines: as §3
In data set [10] the test system is HepG2 2.2.15. Nature of the data set: (§4) Cytotoxicity against human HepG2.2.15 cells after 4 days by MTS assay. Type of data set: cell-based. The following applies: hepg2 2.2.15, 96 h. The gist of the method:
(§5)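 HepG2.2.15 cells seeded at 1.0×10^5 cells/mL, grown 24 h at 37 °C in 5% CO2, then exposed to various concentrations (ethanol-dissolved) for 4 days. Medium removed and MTS added for 3 h at 37 °C. Absorbance read at 490 nm. % inhibition = (1 − sample OD/untreated control OD)×100.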
A general note: Formazan colour is commonly taken as a measure of viable cells.

Data set [11] can be described thus: as §4. In kind it is cell-based, HepG2 2.2.15. The following applies: HepG2.2.15 cells, read-out: TC50. The gist of the method: as §5
In data set [12] the test system is Hepatitis B virus. Nature of the data set: Antiviral activity against Hepatitis B virus infected in human HepG2.2.15 cells assessed as inhibition of HBsAg secretion after 4 days by ELISA. In kind it is functional, organism-based. The following applies: HepG2.2.15, 96 h. In a few lines: as §3
The subject of data set [13] is Hepatitis B virus. Nature of the data set: Antiviral activity against Hepatitis B virus infected in human HepG2.2.15 cells assessed as inhibition of HBeAg secretion after 4 days by ELISA. In kind it is functional, organism-based. The following applies: HepG2.2.15, 96 h. In a few lines:
as §3

Data set [14] can be described thus: Therapeutic index, ratio of TC50 for human HepG2.2.15 cells to IC50 for Hepatitis B virus infected in human HepG2.2.15 cells assessed as inhibition of HBeAg secretion after 8 days. The following applies: read-out: TI. Type of data set: toxicity, cell-based.
Data set [15] has as its system Hepatitis B virus. Nature of the data set: Antiviral activity against Hepatitis B virus infected in human HepG2.2.15 cells assessed as inhibition of HBsAg secretion at 3.13 ug/ml after 8 days by ELISA relative to control. The following applies: HepG2.2.15, 192 h. Type of data set: functional. In a few lines: as §1
Data set [16] is described as follows: Acute toxicity in ICR mouse assessed as mortality rate at 178 mg/kg, ip measured up to 14 days relative to control. In kind it is organism-based. To be noted: in vivo. The gist of the method: as §2
Data set [17] is described as follows: Therapeutic index, ratio of TC50 for human HepG2.2.15 cells to IC50 for Hepatitis B virus infected in human HepG2.2.15 cells assessed as inhibition of HBsAg secretion after 4 days. Type of data set: toxicity, cell-based. To be noted: read-out: TI.
Data set [18] can be described thus: Acute toxicity in ICR mouse assessed as mortality rate at 750 mg/kg, ip measured up to 14 days relative to control. Type of data set: organism-based. To be noted: in vivo. The gist of the method:
as §2

The record followed here is ChEMBL document CHEMBL4138041, “Synthesis and biological activity evaluation of novel peroxo-bridged derivatives as potential anti-hepatitis B virus agents” (Medchemcomm, 2017).

SMILES strings stand for the structures. ≈ marks a conversion by molar mass, not a printed value.

For orientation: inhibition means the change of the read-out against control, counted positive when it falls. A word on the mortality: it is the percentage killed. For orientation: IC50 means the concentration that inhibits the measured activity by half. `CC(C)CCC[C@@H](C)[C@H]1CC[C@@H]2[C@]1(C)CC[C@H]1[C@]23C=C[C@@]2(CC(=O)CC[C@]12C)OO3`: the inhibition at 3.13 µg/mL was 54.1% in [1], 72.3% in data set [5], 58.7% in data set [6] and 77.5% in [15]. Besides, the selectivity ratio at 192 h in [2] turned out to be 3.4; in data set [14], 3.47. Also, the mortality at 336 h in data set [3] was 67%; in data set [8], 100%; in [16] it was 0%; in [18] it was 100%. In addition, the selectivity ratio at 96 h in data set [4] was found to be 5.51; in [17] it was 5.79. For the same compound, the IC50 in [7] worked out at 2.95 µg/mL (≈ 7.11 µM); in [9], 2.59 µg/mL (≈ 6.25 µM); in data set [12], 1.78 µg/mL (≈ 4.29 µM); in [13], 1.86 µg/mL (≈ 4.49 µM). In addition, the Activity result in data set [10] is “Dose-dependent effect”. Also, the CC50 at 96 h in data set [11] is 10.2 µg/mL (≈ 24.7 µM).

With `CC(C)CCC[C@@H](C)[C@H]1CC[C@@H]2[C@]1(C)CC[C@H]1[C@]23C=C[C@@]2(C[C@@H](O)CC[C@]12C)OO3`, the inhibition at 3.13 µg/mL came to 1.35% in data set [1], 1.2% in [5], 2.55% in data set [6] and 1.56% in [15]. Also, the Activity entry in data set [10] is “Dose-dependent effect”.

On to `CCC(CC[C@@H](C)[C@H]1CC[C@@H]2[C@]1(C)CC[C@H]1[C@]23C=C[C@@]2(CC(=O)CC[C@]12C)OO3)C(C)C` (some centres not stated), for which the inhibition at 3.13 µg/mL in [1] was 3.28%; in data set [5], 1.91%; in data set [6] it was 2.36%; in data set [15] it was 5.7%. In [10], the Activity entry was “Dose-dependent effect”.

Regarding `CCC(CC[C@@H](C)[C@H]1CC[C@@H]2[C@]1(C)CC[C@H]1[C@]23C=C[C@@]2(C[C@@H](O)CC[C@]12C)OO3)C(C)C` (some centres not stated), the inhibition at 3.13 µg/mL in data set [1] is 2.88%; in data set [5], 19%; in data set [6], 10.3%; in data set [15], 20%. Besides, the Activity entry in [10] is “Dose-dependent effect”.

For the compound `CC(=O)O[C@H]1CC[C@]2(C)[C@H]3CC[C@]4(C)[C@@H]([C@H](C)CCCC(C)C)CC[C@H]4[C@@]34C=C[C@@]2(C1)OO4`, the inhibition at 3.13 µg/mL in data set [1] worked out at 3.51%; in data set [5], 13%; in data set [6] it was 7.56%; in data set [15], 13.8%. Moreover, the Activity result in [10] is on record as “Dose-dependent effect”.

Consider `Nc1ccn([C@H]2CS[C@@H](CO)O2)c(=O)n1`, for which the inhibition at 3.13 µg/mL in data set [1] was 4.94%; in data set [5], 5.68%; in data set [6], -9.22%; in data set [15], -0.44%.

For `CCC(CC[C@@H](C)[C@H]1CC[C@@H]2[C@]1(C)CC[C@H]1[C@]23C=C[C@@]2(C[C@@H](OC(C)=O)CC[C@]12C)OO3)C(C)C` (some centres not stated), the inhibition at 3.13 µg/mL in data set [1] came out at 25.6%; in [5] it was 26.7%; in data set [6] it was 25.8%; in data set [15] it was 28.8%. Further, the Activity result in data set [10] is on record as “Dose-dependent effect”.
